High-throughput results deposited in PubChem by several laboratories.
The sample as a whole holds a higher share of hits than the screen did.
CHOP inh – inhibitors of CHOP promoter induction, primary screen, cell-based, unfolded protein response, luciferase reporter | CHO-K1 CHOP-promoter luciferase, tunicamycin-induced, 15-18 h | inhibition, % at 10 µM | 3.8% of 220,000 active;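 active means compounds that reduced the stress-induced luciferase reporter signal by more than about 70% of percent inhibition, limit read from the data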;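 further: 0% = tunicamycin plus vehicle and 100% = wells without tunicamycin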
UPR XBP1 act – activators of adaptive XBP1 UPR arm, primary screen, cell-based, CHO-XBP1 luciferase reporter, luminescence, uHTS; activation, % at 20 µM; IRE1-XBP1 UPR activation; percent of tunicamycin response, DMSO as zero; 0.33% of 330,000 active;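 active means versus positive control, 20 µM dose yields 30% or more activation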;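 further: 100% = tunicamycin at 10 µg/mL and 0% = DMSO only wells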
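Material: CHO-XBP1 cells stably carrying IRE1-XBP1-driven luciferase reporter / Amount: 1000 cells per well / Compound: 20 µM, 1% DMSO / Times: 6 h treatment, 37 °C / Detection: luciferase luminescence / Measure: % activation of reporter signal versus tunicamycin and DMSO controls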
UPR CHOP act – activators of apoptotic CHOP UPR arm, primary screen, cell-based, CHO-CHOP luciferase reporter, luminescence, uHTS; 0.34% of 330,000 active; activation, % at 10 µM; UPR activation; percent of tunicamycin response over DMSO baseline;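 active means at 10 µM dose, activation of 40% or more, normalized to positive control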;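 further: 100% = tunicamycin at 10 µg/mL and 0% = DMSO alone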
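measured by = luciferase luminescence | assay system = CHO-CHOP cells, stable luciferase reporter of PERK-eIF2a-CHOP signalling | amount = 500 reporter cells seeded per well | timing = 6 h compound exposure at 37 °C after overnight seeding | controls = positive tunicamycin 10 µg/mL, negative DMSO alone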
VLA-4 inh – inhibition in human VLA-4 binding assay, primary screen, VLA-4 allosteric modulator project, MLPCN library, flow cytometry, VLA-4 expressing cells | Integrin alpha-4 (Homo sapiens), P13612 | ligand binding flow cytometry | inhibition, % (about 7 µM as worked out from the volumes in the protocol) | 0.2% of 330,000 active | AID 2557, 2010; in the data active means inhibition above about 50%
Beta2AR agonist – beta2AR agonists driving receptor internalization, primary screen, cell-based, FAP fluorogen, flow cytometry | Beta-2 adrenergic receptor (Homo sapiens), P07550 | response, % (no concentration beside the values) | Am2.2-beta2AR cells | 0.43% of 340,000 active;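 active means response above a set limit, near 3 SD of response in nonfluorescent compounds, cut at about 42% in these data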
Target sequence (P07550 whole entry, looked up): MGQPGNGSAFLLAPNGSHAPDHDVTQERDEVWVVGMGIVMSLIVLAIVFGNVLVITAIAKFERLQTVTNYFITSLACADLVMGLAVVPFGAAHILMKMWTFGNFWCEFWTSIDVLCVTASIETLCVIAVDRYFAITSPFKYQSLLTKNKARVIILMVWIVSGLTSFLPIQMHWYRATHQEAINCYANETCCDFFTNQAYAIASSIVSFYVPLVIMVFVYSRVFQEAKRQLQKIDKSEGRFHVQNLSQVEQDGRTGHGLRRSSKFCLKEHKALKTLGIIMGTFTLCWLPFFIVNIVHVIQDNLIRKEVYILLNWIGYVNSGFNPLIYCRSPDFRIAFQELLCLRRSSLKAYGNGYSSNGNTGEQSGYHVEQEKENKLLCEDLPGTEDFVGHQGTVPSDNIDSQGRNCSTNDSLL
* hit, by the source's call; i = inactive; / = no result given.

SMILES	CHOP inh	UPR XBP1 act	UPR CHOP act	VLA-4 inh	Beta2AR agonist
COc1ccc([C@H]2CC(=O)C=C(c3ccc(Cl)c(F)c3)C2)cc1	/	-2	1	4	-6
Cc1cc(SCc2cccc(Cl)c2)nc(=O)[nH]1	/	3	-1	12	0
COc1ccc(Br)cc1[C@H]1[C@H]2C=CC[C@@H](C)[C@@H]2C(=O)N1Cc1ccccc1	75*	0	3	/	20
O=S(=O)(Cc1c(F)cccc1Cl)c1ncn[nH]1	3	-8	-1	3	3
Cc1nn(Cc2ccc(Cl)c(Cl)c2)c(C)c1NC(=O)c1cc(-c2ccc3c(c2)OCO3)on1	67	13	0	4	8
CC1=NN(c2ccccc2)C(=O)/C1=C\C=C\c1ccccc1	-19	-1	3	13	35
CCSc1nnc(NC(=O)c2cc(C)oc2C)s1	78*	2	4	-1	10
CCN(CC)c1nc(C)c2c(c1C#N)CC(C)(C)OC2	74*	-5	1	23	3
C=CCN(c1ccccc1OC)S(=O)(=O)c1cccc(C(=O)OCC(=O)c2c[nH]c3ccccc23)c1	73*	0	2	13	-2
O=C(c1cc2c(ccc3ccccc32)o1)N1CCCCC1	/	-6	2	11	2
CN1C2CC(OC(=O)[C@H](CO)c3ccccc3)CC1C1OC12 (some centres undefined)	24	/	/	/	/
O=C(CCN1C(=O)/C(=C/C=C/c2ccccc2)SC1=S)Nc1ccccn1	85*	9	9	-7	4
Cc1ccc2nc(-c3ccc(NC(=O)CN4C(=O)NC(C)(c5ccc(OC(F)F)cc5)C4=O)cc3)sc2c1 (centres undefined)	76*	11	5	24	8
CCCOc1ccc(S(=O)(=O)NCCCN2CCOCC2)c2ccccc12	71*	-4	-2	5	-11
C=CCOc1ccccc1CNc1ccccc1C	70*	-3	0	9	-2
CCOC(=O)/C(N=Nc1ccc(Cl)cc1)=C(/O)c1ccc([N+](=O)[O-])cc1	86*	1	4	-4	0
CN(CC(=O)Nc1ccc(S(=O)(=O)N2CCCC2)cc1)CC(=O)Nc1cccc(F)c1	20	-3	-2	17	-2
CCOc1ccc(/C=N/Nc2ccccn2)cc1OC	-2	3	6	13	2
CCOCCn1c(=NC(=O)c2cc(Cl)sc2Cl)sc2cc(S(N)(=O)=O)ccc21	90*	1	1	4	/
CCOC(=O)c1c(C)nc(C)c(C(=O)OCC)c1-c1ccc(OC)cc1	-13	-3	-1	0	-2
Cc1ccc2nc(/C(C#N)=C\c3ccc([N+](=O)[O-])o3)[nH]c2c1	-15	-9	-8	i	-364
O=c1[nH]c(NNC(=S)NCc2ccccc2)nc2c1C1(CCCCC1)Cc1ccccc1-2	87*	-2	-2	-3	5
CC(NC(=O)CN1C(=O)NC2(CCc3ccccc32)C1=O)c1ccccc1 (centres undefined)	/	-1	1	-73	-5
C/C(Sc1nnc(Cc2ccccc2)o1)=C(\O)c1ccccc1	/	/	/	/	-1
N#CCc1ccccc1C(=O)OCC(=O)N(Cc1ccccc1)Cc1ccccc1	/	-1	2	-17	-2
SMILES	CHOP inh	UPR XBP1 act	UPR CHOP act	VLA-4 inh	Beta2AR agonist
CCOc1ccc(N2CCc3c(C)nc(SC)nc32)cc1	96*	3	-1	7	-6
Cc1ccc(NC(=O)CN(C)C(=O)c2cc(-c3cccs3)nn2-c2ccccc2)cc1	/	0	4	7	4
COc1ccccc1-c1nnc(SCC(=O)N2CCCC2)o1	/	4	4	6	0
Cc1cc(NC(=O)CSc2nc(C(C)C)nc3sc(C)c(C)c23)no1	85*	10	0	7	-9
NS(=O)(=O)c1ccc(CCNC(=O)C2CCCN2S(=O)(=O)c2cccc3nsnc23)cc1 (centres undefined)	/	-3	-1	7	4
O=C(c1ccccc1)c1ccc2nc(-c3ccco3)c(-c3ccco3)nc2c1	72*	-1	8	8	9
CCCN(C(=O)c1ccccc1Cc1ccccc1)C1CCS(=O)(=O)C1 (centres undefined)	/	-1	-1	1	-1
O=C1CC(c2ccccc2F)c2cc3c(cc2N1)CCC3 (centres undefined)	62	3	0	-3	10
O=C(NCc1ccc2[nH]c3c(c2c1)CCCC3)c1ccc(S(=O)(=O)N2CCCC2)cc1	77*	-1	-1	-13	0
O=S(=O)(c1ccccc1)N1CCN(C(=S)Nc2ccc(F)cc2)CC1	8	-3	-1	13	-4
Cc1ccc(-c2nnn(CC(=O)N(c3cccc(F)c3)C(C(=O)NC(C)(C)C)c3ccco3)n2)o1 (centres undefined)	95*	1	-2	15	5
CC(C)(C)NC(=S)Nc1ccc(Nc2ccccc2)cc1	73*	-3	2	9	-6
O=C(Nc1cc(C(F)(F)F)ccc1N1CCOCC1)C1Cc2ccccc2CN1C(=O)c1ccco1 (centres undefined)	72*	-1	-2	-5	1
O=C(Nc1cccc(-c2nc3ncccc3o2)c1)c1cc2ccccc2o1	20	-1	-1	-14	3
C[C@H]1CC2C3CCC4=CC(=O)C=C[C@]4(C)[C@@]3(Cl)[C@@H](O)C[C@]2(C)[C@@]1(O)C(=O)CO (some centres undefined)	7	/	/	/	/
CC(C)(C)N1CC(C(=O)Nc2cccc(Cl)c2Cl)CC1=O (centres undefined)	/	-5	1	1	16
O=C(COc1ccc(C(=O)O)cc1)Nc1cccc(C(F)(F)F)c1	-4	-2	-3	-6	-3
FC(F)(F)c1cccc(Cc2noc(CN3CCCCC3c3ccccn3)n2)c1 (centres undefined)	74*	-1	-1	2	-1
COc1cc(CC(=O)OCC(=O)NC2CCCCCC2)cc(OC)c1OC	/	-3	1	0	-3
